Assays:
A2780 [1] = experiment: Inhibition of DNA synthesis in human A2780 cells assessed as ratio of treated to untreated control at 3 uM after 48 hrs by [3H]thymidine incorporation assay; assay type: functional
Summary of the method: (§1)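 Single-concentration screen by [3H]-thymidine incorporation into DNA. Test compounds were used at 0.3 µM in C4–2B cells and at 3 µM in 320DM, MLS, A2780, H295R and VSMC cells. Estradiol 17β was used at 30 nM throughout. Values are experimental/control DNA-synthesis ratios, given as means ± SD of 8–16 incubates from 2–4 experiments.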

[2] = Inhibition of DNA synthesis in human 320DM cells assessed as ratio of treated to untreated control at 3 uM after 48 hrs by [3H]thymidine incorporation assay; assay type: functional; summary of the method: as §1
[3] = Inhibition of DNA synthesis in human H295R cells assessed as ratio of treated to untreated control at 3 uM after 48 hrs by [3H]thymidine incorporation assay; assay type: functional; summary of the method: as §1
LNCaP C4-2B [4] = experiment: Inhibition of DNA synthesis in human C4-2B cells assessed as ratio of treated to untreated control at 0.3 uM after 48 hrs by [3H]thymidine incorporation assay; assay type: functional; summary of the method: as §1
[5] = Inhibition of DNA synthesis in human VSMC cells assessed as ratio of treated to untreated control at 3 uM after 48 hrs by [3H]thymidine incorporation assay
[6] = Inhibition of DNA synthesis in human MLS cells assessed as ratio of treated to untreated control at 1.1 uM after 48 hrs by [3H]thymidine incorporation assay; assay type: functional
Summary of the method: (§2)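 [3H]-thymidine incorporation into DNA in human MLS ovarian or 320DM colon cancer cells; antagonist tested at 1.1 µM alone or with estradiol at 30 nM or 300 nM. Reported as ratio of experimental to control (E/C) DNA synthesis, means ± SD of 8–16 incubates from 2–4 experiments; significance flagged at p < 0.05 and p < 0.01.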

[7] = Inhibition of DNA synthesis in human 320DM cells assessed as ratio of treated to untreated control at 1.1 uM after 48 hrs by [3H]thymidine incorporation assay; assay type: functional; summary of the method: as §2
[8] = Inhibition of 30 nM estradiol induced stimulation of DNA synthesis in human MLS cells assessed as ratio of treated to untreated control at 1.1 uM after 48 hrs by [3H]thymidine incorporation assay; assay type: functional; summary of the method: as §2
[9] = Inhibition of 30 nM estradiol induced stimulation of DNA synthesis in human 320DM cells assessed as ratio of treated to untreated control at 1.1 uM after 48 hrs by [3H]thymidine incorporation assay; assay type: functional; summary of the method: as §2
[10] = Inhibition of 300 nM estradiol induced stimulation of DNA synthesis in human MLS cells assessed as ratio of treated to untreated control at 1.1 uM after 48 hrs by [3H]thymidine incorporation assay; assay type: functional; summary of the method: as §2
[11] = Inhibition of 300 nM estradiol induced stimulation of DNA synthesis in human 320DM cells assessed as ratio of treated to untreated control at 1.1 uM after 48 hrs by [3H]thymidine incorporation assay; assay type: functional; summary of the method: as §2
[12] = Inhibition of DNA synthesis in human H295R cells assessed as ratio of treated to untreated control at 30 nM after 48 hrs by [3H]thymidine incorporation assay; assay type: functional; summary of the method: as §1
LNCaP C4-2B [13] = experiment: Inhibition of DNA synthesis in human C4-2B cells assessed as ratio of treated to untreated control at 30 nM after 48 hrs by [3H]thymidine incorporation assay; assay type: functional; summary of the method: as §1
[14] = Inhibition of DNA synthesis in human VSMC cells assessed as ratio of treated to untreated control at 30 nM after 48 hrs by [3H]thymidine incorporation assay; assay type: cell-based; details: 0.03 µM; summary of the method: as §1
[15] = Stimulation of DNA synthesis in human MLS cells assessed as ratio of treated to untreated control at 300 nM after 48 hrs by [3H]thymidine incorporation assay; assay type: functional
Summary of the method: (§3)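 Estradiol-driven proliferation in MLS and 320DM cells, measured by [3H]-thymidine incorporation. Cells were exposed to estradiol at 30 or 300 nM, alone or with compound (0.3 µM) or ICI 182780 (1.1 µM). Values are E/C ratios versus untreated control, given as means ± SD of 8–16 incubates from 2–4 experiments.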

[16] = Inhibition of DNA synthesis in human 320DM cells assessed as ratio of treated to untreated control at 30 nM after 48 hrs by [3H]thymidine incorporation assay; assay type: functional; summary of the method: as §1
[17] = Inhibition of DNA synthesis in human MLS cells assessed as ratio of treated to untreated control at 30 nM after 48 hrs by [3H]thymidine incorporation assay; assay type: functional; summary of the method: as §1
A2780 [18] = experiment: Inhibition of DNA synthesis in human A2780 cells assessed as ratio of treated to untreated control at 30 nM after 48 hrs by [3H]thymidine incorporation assay; assay type: functional; summary of the method: as §1
[19] = Stimulation of DNA synthesis in human 320DM cells assessed as ratio of treated to untreated control at 300 nM after 48 hrs by [3H]thymidine incorporation assay; assay type: functional; summary of the method: as §3
[20] = Inhibition of DNA synthesis in human MLS cells assessed as ratio of treated to untreated control at 3 uM after 48 hrs by [3H]thymidine incorporation assay; assay type: functional; summary of the method: as §1

CC(C)(C)OC(=O)NCCCCCCNC(=O)CCCc1oc2cc(O)cc(O)c2c(=O)c1-c1ccc(O)cc1
Ratio (A2780 [1]): 1.12 | Ratio [2]: 0.2 | Ratio [3]: 0.6 | Ratio (LNCaP C4-2B [4]): 0.75 | Ratio [5]: 0.78

C[C@]12CC[C@@H]3c4ccc(O)cc4C[C@@H](CCCCCCCCC[S+]([O-])CCCC(F)(F)C(F)(F)F)[C@H]3[C@@H]1CC[C@@H]2O (stereo not given in full) [FULVESTRANT]
Ratio [6]: 0.52 | Ratio [7]: 0.63 | Ratio [8]: 0.53 | Ratio [9]: 0.63 | Ratio [10]: 0.95 | Ratio [11]: 0.92

C[C@]12CC[C@@H]3c4ccc(O)cc4CC[C@H]3[C@@H]1CC[C@@H]2O [ESTRADIOL]
Ratio [12]: 2.1 | Ratio (LNCaP C4-2B [13]): 2.1 | Ratio [14]: 0.55 | Ratio [15]: 1.7 | Ratio [16]: 2.06 | Ratio [17]: 2.35 | Ratio (A2780 [18]): 1.42 | Ratio [19]: 1.87

COc1ccc(-c2c(CCCC(=O)NCCCCCCNC(=O)OC(C)(C)C)oc3cc(O)cc(O)c3c2=O)cc1
Ratio (A2780 [1]): 0.64 | Ratio [2]: 0.22 | Ratio [20]: 0.05 | Ratio [3]: 0.55 | Ratio (LNCaP C4-2B [4]): 0.41 | Ratio [5]: 0.74

— ChEMBL document CHEMBL1138318, “Synthesis and evaluation of the antiproliferative activities of derivatives of carboxyalkyl isoflavones linked to N-t-Boc-hexylenediamine” (J Med Chem, 2007)
